Assay results from article PMC6282775 (Journal of Clinical Pharmacology, 2018).

Key:
Unbound fraction = assay type: in vivo, human; conditions: for fraction unbound: human, plasma, oral, 300 mg, median value of individual mean fu%, plasma 6 and 12 hours postdose; for GMR of unbound AUC0‐∞ / GMR of unbound Cmax: single 300-mg dose of alectinib
Procedure, shortened: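 Single oral 300 mg dose given 30 min after the start of a standard ~514 kcal meal, after a ≥10 h fast. Plasma taken 6 and 12 h postdose was dialyzed in triplicate, and plasma and buffer were analysed by LC-MS/MS. Samples were spiked if levels were too low. fu% = unbound/total ×100, geometric mean of triplicates (outlier dropped if CV >45.0%). GMRs from ANOVA of log Cmax and AUC0‐∞, with matched controls as a random effect.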

[1] = Safety evaluations in the clinical study; assay type: in vivo, human
Procedure, shortened: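 Open-label, multicenter, parallel-group study in healthy subjects and subjects with moderate (Child-Pugh B) or severe (Child-Pugh C) hepatic impairment. Subjects fasted at least 10 h, then took one oral 300-mg capsule dose of test compound with water 30 min after starting a standard meal. No food for 4 h. Adverse events, vital signs, clinical laboratory tests and ECGs were recorded, with follow-up 7–10 days after dosing.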

plasma proteins = conditions: cited from earlier work
[2] = Clinical hepatic impairment study: total plasma PK of alectinib and M4; assay type: in vivo, human; conditions: single 300-mg dose of alectinib
CYP3A = conditions: cited from earlier work
[3] = moderate hepatic impairment/matched healthy subjects
[4] = severe hepatic impairment/matched healthy subjects

## CCc1cc2c(cc1N1CCC(N3CCOCC3)CC1)C(C)(C)c1[nH]c3cc(C#N)ccc3c1C2=O [Alectinib]
Unbound fraction; healthy subjects matched for moderate
  fraction unbound: 0.00206
Unbound fraction; healthy subjects matched for severe
  fraction unbound: 0.0014
Unbound fraction; moderate hepatic impairment
  fraction unbound: 0.00229
Unbound fraction; severe hepatic impairment
  fraction unbound: 0.00179
Unbound fraction; [3]
  GMR of unbound AUC0‐∞: 186%
  GMR of unbound Cmax: 148%
Unbound fraction; [4]
  GMR of unbound AUC0‐∞: 285%
  GMR of unbound Cmax: 130%
[1]; single oral 300 mg, during the study
  changes in vital signs, laboratory values, or electrocardiogram measurements: No clinically significant changes
[1]; single oral dose of 300 mg, healthy subjects and subjects with moderate or severe hepatic impairment
  tolerability: well tolerated
Plasma proteins
  protein binding in vitro: ≥ 99%
[2]; [3]
  GMR of total AUC0‐∞: 160%
  GMR of total Cmax: 128%
[2]; [4]
  GMR of total AUC0‐∞: 220%
  GMR of total Cmax: 100%
CYP3A
  increase in exposure on coadministration of a potent CYP3A inhibitor: 75%
